Experimental data pooled from the literature.
Protocols differ between the studies behind these lines.
Target: Serine/threonine-protein kinase SIK2 (SIK2, Homo sapiens, UniProt Q9H0K1)

| SMILES | observed | mode | technique | tested at | quantity | result |
| --- | --- | --- | --- | --- | --- | --- |
| O=c1[nH]c2ccccc2n1C1CCN(Cc2ccc(-c3[nH]c4cc5ncnc5cc4nc3-c3ccccc3)cc2)CC1 | cell-free assay |  |  | 0.5 µM | remaining signal | 114% |
| Cn1cncc1[C@](O)(COc1ccc(C#N)cc1-c1ccc(OC(F)(F)F)cc1)c1ccc(C#N)cc1 | cell-free assay |  | competition with immobilised ligand | 1 µM | remaining binding | 95% |
| Cc1nn(C)cc1-c1nc2c(N3CCN(Cc4ccc(Cl)cc4)CC3)c(Cl)cnc2[nH]1 | binding |  | competition with immobilised ligand | 1 µM | remaining binding | 36% |
| COc1ncccc1-c1cnn2ccc(N3CCN(C(=O)OC(C)C)CC3)nc12 | binding |  | competition with immobilised ligand | 1 µM | remaining binding | 50% |
| Cn1cc(-c2cccc(N3CCc4c(sc5c4CC(C)(C)C5)C3=O)c2CO)cc(Nc2ccncn2)c1=O | enzyme activity | inhibitor |  | 1 µM | inhibition | 4% |
| O=C(NCc1ncc(C(F)(F)F)cc1Cl)c1ccc2c(c1)C1(CCS(=O)(=O)CC1)[C@H](C1CC1)N2S(=O)(=O)c1ccc(F)cc1 | cell-free assay |  | competition with immobilised ligand | 1 µM | remaining binding | 96% |
| CC(C)(C)c1cc(C=C(C#N)C#N)cc(Br)c1O | enzyme activity | inhibitor |  | 0.5 µM | remaining activity | 115% |
| Cn1cc(-c2cc(F)cc(N3CCn4c(cc5c4CCCC5)C3=O)c2CO)cc(Nc2ccc(N3CCN(C4COC4)CC3)cn2)c1=O | enzyme activity | inhibitor |  | 0.1 µM | inhibition | 13% |
